Key:
Plasmodium falciparum [1] = test: Potency index, ratio of chloroquine IC50 to compound IC50 for chloroquine/pyrimethamine-resistant erythrocytic form of Plasmodium falciparum K1; type: functional
Plasmodium falciparum [2] = test: Antiprotozoal activity against chloroquine/pyrimethamine-resistant erythrocytic form of Plasmodium falciparum K1 assessed as parasite growth inhibition; type: functional, organism-based
L6 = test: Cytotoxicity against rat L6 cells; type: cell-based
Procedure, shortened: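 L6 rat skeletal myoblasts; cytotoxicity IC50 determined at the Swiss Tropical and Public Health Institute by an earlier standard protocol.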

Leishmania tarentolae [3] = test: Antiprotozoal activity against promastigote form of Leishmania tarentolae P10 assessed as parasite growth inhibition after 48 hrs by MTT assay; type: functional, organism-based; conditions: P10, 48 h
Procedure, shortened: (§1)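 Promastigotes of nonpathogenic lizard-infecting L. tarentolae strain P10, cultured in hemin-supplemented BHI medium; IC50 determined.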

[4] = Selectivity index, ratio of IC50 for rat L6 cells to ratio of IC50 for chloroquine/pyrimethamine-resistant erythrocytic form of Plasmodium falciparum K1; type: toxicity, cell-based; conditions: read-out: Selectivity Index
[5] = Selectivity index, ratio of IC50 for rat L6 cells to ratio of IC50 for trypomastigote form of Trypanosoma brucei rhodesiense STIB 900; type: toxicity, cell-based; conditions: read-out: Selectivity Index
[6] = test system: Trypanosoma brucei rhodesiense; test: Antiprotozoal activity against trypomastigote form of Trypanosoma brucei rhodesiense STIB 900 assessed as parasite growth inhibition; type: functional, organism-based
[7] = Selectivity index, ratio of IC50 for rat L6 cells to ratio of IC50 for axenic amastigote form of Leishmania donovani MHOM/ET/67/L82; type: toxicity, cell-based; conditions: read-out: Selectivity Index
Leishmania donovani [8] = test: Antiprotozoal activity against axenic amastigote form of Leishmania donovani MHOM/ET/67/L82 assessed as parasite growth inhibition; type: functional, organism-based
Trypanosoma cruzi [9] = test: Antiprotozoal activity against intracellular amastigote form of Trypanosoma cruzi Tulahuen C4 assessed as parasite growth inhibition; type: functional, organism-based
Trypanosoma cruzi [10] = test: Antiprotozoal activity against Trypanosoma cruzi assessed as parasite growth inhibition; type: functional, organism-based
Procedure, shortened: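 T. cruzi intracellular amastigote stage, Tulahuen C4 strain; assayed at the Swiss Tropical and Public Health Institute by an earlier standard protocol.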

Leishmania donovani [11] = test: Antiprotozoal activity against Leishmania donovani assessed as parasite growth inhibition
Leishmania tarentolae [12] = test: Antiprotozoal activity against Leishmania tarentolae assessed as parasite growth inhibition; type: functional, organism-based; procedure, shortened: as §1

Compound	Ratio IC50 (Plasmodium falciparum [1])	IC50 (Plasmodium falciparum [2]) [µM]	IC50 (L6) [µM]	IC50 (Leishmania tarentolae [3]) [µM]	selectivity ratio [4]	selectivity ratio [5]	IC50 [6] [µM]	selectivity ratio [7]	IC50 (Leishmania donovani [8]) [µM]	IC50 (Trypanosoma cruzi [9]) [µM]	IC50 (Trypanosoma cruzi [10]) [µM]	IC50 (Leishmania donovani [11]) [µM]	IC50 (Leishmania tarentolae [12]) [µM]
CC(NCCCc1ccccc1)c1cc2c(cc1O)OC(C)(C)C=C2 (stereo not drawn)	25	0.01	27	6.2	1820	5.08	5.31						
C/C=C(/C)C(=O)OC(C)c1cc2c(cc1OC)OC(C)(C)C=C2 (stereo not drawn)		18.9	139	21.3	7.35	0.89	157	3	46.2	61.4			
COc1cc2c(cc1C(C)OCc1ccccc1)C=CC(C)(C)O2 (stereo not drawn)		9.48	43.9	1.53	4.64	0.58	76.1	2.1	21.2	45			
COc1cc2c(cc1C(C)OCCc1ccccc1)C=CC(C)(C)O2 (stereo not drawn)		59.9	123	1.17	2.08	0.69	180	1.9	63.5	56.7			
COc1cc2c(cc1C(C)OC/C=C/c1ccccc1)C=CC(C)(C)O2 (stereo not drawn)			64.4	0.86		0.68	94.7	2.8	23	73			
COc1cc2c(cc1C(C)NC(=O)c1ccccc1)C=CC(C)(C)O2 (stereo not drawn)		11.5	34.8	8.61	3.01	1.45	23.4	1.3	26.3	36.8			
COc1cc2c(cc1C(C)NC(=O)Cc1ccccc1)C=CC(C)(C)O2 (stereo not drawn)		31	86.5	7.69	2.79	0.83	103	1.6	53.8	44.7			
COc1cc2c(cc1C(C)NC(=O)/C=C/c1ccccc1)C=CC(C)(C)O2 (stereo not drawn)			107	1.78		2.99	35.9	4.1	26.3	23.1			
COc1cc2c(cc1C(C)NCc1ccccc1)C=CC(C)(C)O2 (stereo not drawn)		0.64	21	2.4	32.8	8.83	2.38	0.13	159	33.9			
COc1cc2c(cc1C(C)NCCc1ccccc1)C=CC(C)(C)O2 (stereo not drawn)		2.42	15.4	1.04	6.34	6.93	2.22	0.12	127	9.1			
COc1cc2c(cc1C(C)NCCCc1ccccc1)C=CC(C)(C)O2 (stereo not drawn)		0.85	1.08	0.22	1.27	1.05	1.03	0.01	101	13.6			
COc1cc2c(cc1C(C)NCCCCc1ccccc1)C=CC(C)(C)O2 (stereo not drawn)		1.41	4.73	0.77	3.35	1.5	3.15	0.07	71.7	4.19			
COc1ccc(CNC(C)c2cc3c(cc2OC)OC(C)(C)C=C3)cc1 (stereo not drawn)		0.93	14.9	9.8	16	6.13	2.42	0.07	225	33.1			
COc1cc2c(cc1C(C)N[C@H](C)c1ccccc1)C=CC(C)(C)O2 (stereo partly drawn)		0.72	15.9	8.61	22.1	7.85	2.02						
COc1cc2c(cc1C(C)N[C@@H](C)c1ccccc1)C=CC(C)(C)O2 (stereo partly drawn)		0.37	16.5	9.01	44.4	3.23	5.1						
COc1cc2c(cc1C(C)NC/C=C/c1ccccc1)C=CC(C)(C)O2 (stereo not drawn)		4.41	14.6	3.26	3.32	2.5	5.84	0.23	62.4	8.13			

Compound	Ratio IC50 (Plasmodium falciparum [1])	IC50 (Plasmodium falciparum [2]) [µM]	IC50 (L6) [µM]	IC50 (Leishmania tarentolae [3]) [µM]	selectivity ratio [4]	selectivity ratio [5]	IC50 [6] [µM]	selectivity ratio [7]	IC50 (Leishmania donovani [8]) [µM]	IC50 (Trypanosoma cruzi [9]) [µM]	IC50 (Trypanosoma cruzi [10]) [µM]	IC50 (Leishmania donovani [11]) [µM]	IC50 (Leishmania tarentolae [12]) [µM]
CCNC(C)c1cc2c(cc1OC)OC(C)(C)C=C2 (stereo not drawn)		8.12	176	8.76	22	7.71	22.8	0.48	365	91.5			
CCCCNC(C)c1cc2c(cc1OC)OC(C)(C)C=C2 (stereo not drawn)		4.18	52.5	6.25	12.6	6.41	8.19			25.2			
CCN(CC)CCCC(C)NC(C)c1cc2c(cc1OC)OC(C)(C)C=C2 (stereo not drawn)		2.39	41.9	3.24	17.5	22.5	1.86			35.5			
COc1cc2c(cc1C(C)NCC1CCCCC1)C=CC(C)(C)O2 (stereo not drawn)		2.46	14.5	0.65	5.88	6.69	2.16	0.1	139	12.9			
COc1cc2c(cc1C(C)N1CCOCC1)C=CC(C)(C)O2 (stereo not drawn)		9.92	157	12.4	15.9	1.63	96.2	1.06	148	110			
COc1cc2c(cc1C(C)N1CCCC1)C=CC(C)(C)O2 (stereo not drawn)		16.4	177	18.6	10.8	4.31	41.1	0.66	270	68.2			
COc1cc2c(cc1C(C)N(C)CCCc1ccccc1)C=CC(C)(C)O2 (stereo not drawn)		1.24	16.3	9.01	13.5	5.12	3.17	0.19	84.3	9.17			
COc1cc2c(cc1C(C)NCc1ccccc1)CCC(C)(C)O2 (stereo not drawn)		1.51	15.3	270	10.1	3.08	4.98	4.1	3.7	13.3			
COc1cc2c(cc1C(C)NCCc1ccccc1)CCC(C)(C)O2 (stereo not drawn)		2.49	14.5	126	5.8	3.48	4.15	8.4	1.73	12.1			
COc1cc2c(cc1C(C)NCCCc1ccccc1)CCC(C)(C)O2 (stereo not drawn)		2.13	2.63	129	1.23	1.15	2.27			5.35			
COc1cc2c(cc1C(C)NCCCCc1ccccc1)CCC(C)(C)O2 (stereo not drawn)		1.34	5.28	90.6	3.94	2.87	1.84	9.3	0.57	5.03			
CCCCNC(C)c1cc2c(cc1OC)OC(C)(C)CC2 (stereo not drawn)		3.22	59		18.3	7.54	7.82	5.5	10.8	38.4			
CC(NCc1ccccc1)c1cc2c(cc1O)OC(C)(C)C=C2 (stereo not drawn)	10	0.02	109	12.4	6760	17.7	6.18						
O=C(Cn1ccnc1[N+](=O)[O-])NCc1ccccc1 [BENZNIDAZOLE]											1.57		
CCCCCCCCCCCCCCCCOP(=O)([O-])OCC[N+](C)(C)C [MILTEFOSINE]												0.361	
N=C(N)c1ccc(OCCCCCOc2ccc(C(=N)N)cc2)cc1 [PENTAMIDINE]													0.03
